Laboratory results as given in ChEMBL document CHEMBL1134286, “Novel erythromycin derivatives with aryl groups tethered to the C-6 position are potent protein synthesis inhibitors and active against multidrug-resistant respiratory pathogens” (J Med Chem, 2001).
≈ marks a conversion by molar mass, not a printed value.

How the values were obtained:
Assay type in all cases: functional
[1] = Minimum inhibitory concentration against Haemophilus influenzae DILL Amp-R
Method in brief: (§1)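 MICs were determined by agar dilution following National Committee for Clinical Laboratory Standards recommendations. Values are in µg/mL.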

[2] = Minimum inhibitory concentration against Streptococcus pneumoniae 5737 MLSB; method in brief: as §1
Staphylococcus aureus [3] = test: Minimum inhibitory concentration against Staphylococcus aureus A 5177 MLSB-i; method in brief: as §1
Staphylococcus aureus [4] = test: Minimum inhibitory concentration against Staphylococcus aureus ATCC 6538PEry-S; settings: ATCC 6538P; method in brief: as §1
[5] = Minimum inhibitory concentration against Streptococcus pyogenes 930MLSB; method in brief: as §1
Staphylococcus aureus [6] = test: Minimum inhibitory concentration against Staphylococcus aureus A 5278 MLSB-c; method in brief: as §1
[7] = Minimum inhibitory concentration against Streptococcus pyogenes EES 61 Ery-S; method in brief: as §1
[8] = Minimum inhibitory concentration against Streptococcus pyogenes PIU2548 efflux; method in brief: as §1
Streptococcus pneumoniae [9] = test: Minimum inhibitory concentration against Streptococcus pneumoniae 5649 efflux; method in brief: as §1
Streptococcus pneumoniae [10] = test: Minimum inhibitory concentration against Streptococcus pneumoniae ATCC 6303 Ery-S; method in brief: as §1

SMILES	MIC [1]	MIC [2]	MIC (Staphylococcus aureus [3])	MIC (Staphylococcus aureus [4])	MIC [5]	MIC (Staphylococcus aureus [6])	MIC [7]	MIC [8]	MIC (Streptococcus pneumoniae [9])	MIC (Streptococcus pneumoniae [10])
CC[C@H]1OC(=O)[C@H](C)C(=O)[C@H](C)[C@@H](O[C@@H]2O[C@H](C)C[C@H](N(C)C)[C@H]2O)[C@](C)(OC/C=C/c2cccc3ccccc23)C[C@@H](C)C(=O)[C@H](C)[C@H]2NC(=O)O[C@@]21C	4 µg/mL (≈ 5.23 µM)	8 µg/mL (≈ 10.5 µM)	0.1 µg/mL (≈ 0.131 µM)	0.1 µg/mL (≈ 0.131 µM)	16 µg/mL (≈ 20.9 µM)	50 µg/mL (≈ 65.4 µM)	0.015 µg/mL (≈ 0.0196 µM)	0.25 µg/mL (≈ 0.327 µM)	0.25 µg/mL (≈ 0.327 µM)	0.015 µg/mL (≈ 0.0196 µM)
CC[C@H]1OC(=O)[C@H](C)C(=O)[C@H](C)[C@@H](O[C@@H]2O[C@H](C)C[C@H](N(C)C)[C@H]2O)[C@](C)(OCCNCCCCc2ccccc2)C[C@@H](C)C(=O)[C@H](C)[C@H]2NC(=O)O[C@@]21C	4 µg/mL (≈ 5.17 µM)	16 µg/mL (≈ 20.7 µM)	0.2 µg/mL (≈ 0.258 µM)	0.39 µg/mL (≈ 0.504 µM)	> 128 µg/mL	> 100 µg/mL	0.125 µg/mL (≈ 0.161 µM)	2 µg/mL (≈ 2.58 µM)	2 µg/mL (≈ 2.58 µM)	0.03 µg/mL (≈ 0.0388 µM)
CC[C@H]1OC(=O)[C@H](C)C(=O)[C@H](C)[C@@H](O[C@@H]2O[C@H](C)C[C@H](N(C)C)[C@H]2O)[C@](C)(OCCNCc2ccnc3ccccc23)C[C@@H](C)C(=O)[C@H](C)[C@@H](O)[C@]1(C)O	32 µg/mL (≈ 42.2 µM)	> 128 µg/mL	3.1 µg/mL (≈ 4.09 µM)	3.1 µg/mL (≈ 4.09 µM)	> 128 µg/mL	> 100 µg/mL	0.25 µg/mL (≈ 0.33 µM)	4 µg/mL (≈ 5.28 µM)	0.5 µg/mL (≈ 0.66 µM)	0.25 µg/mL (≈ 0.33 µM)
CC[C@H]1OC(=O)[C@H](C)C(=O)[C@H](C)[C@@H](O[C@@H]2O[C@H](C)C[C@H](N(C)C)[C@H]2O)[C@](C)(OC/C=C/c2cnc3sccc3c2)C[C@@H](C)C(=O)[C@H](C)[C@H]2NC(=O)O[C@@]21C	2 µg/mL (≈ 2.59 µM)	0.5 µg/mL (≈ 0.648 µM)	0.05 µg/mL (≈ 0.0648 µM)	0.05 µg/mL (≈ 0.0648 µM)	4 µg/mL (≈ 5.18 µM)	> 100 µg/mL	0.008 µg/mL (≈ 0.0104 µM)	0.25 µg/mL (≈ 0.324 µM)	0.25 µg/mL (≈ 0.324 µM)	0.004 µg/mL (≈ 0.00518 µM)
CC[C@H]1OC(=O)[C@H](C)C(=O)[C@H](C)[C@@H](O[C@@H]2O[C@H](C)C[C@H](N(C)C)[C@H]2O)[C@](C)(OC/C=C/c2cncc3ccccc23)C[C@@H](C)C(=O)[C@H](C)[C@H]2NC(=O)O[C@@]21C	2 µg/mL (≈ 2.61 µM)	64 µg/mL (≈ 83.6 µM)	0.1 µg/mL (≈ 0.131 µM)	0.1 µg/mL (≈ 0.131 µM)	8 µg/mL (≈ 10.4 µM)	> 100 µg/mL	0.004 µg/mL (≈ 0.00522 µM)	0.125 µg/mL (≈ 0.163 µM)	0.25 µg/mL (≈ 0.326 µM)	0.004 µg/mL (≈ 0.00522 µM)
CC[C@H]1OC(=O)[C@H](C)C(=O)[C@H](C)[C@@H](O[C@@H]2O[C@H](C)C[C@H](N(C)C)[C@H]2O)[C@](C)(OC/C=C/c2cnc3ncccc3c2)C[C@@H](C)C(=O)[C@H](C)[C@H]2NC(=O)O[C@@]21C	2 µg/mL (≈ 2.61 µM)	0.5 µg/mL (≈ 0.652 µM)	0.05 µg/mL (≈ 0.0652 µM)	0.05 µg/mL (≈ 0.0652 µM)	0.5 µg/mL (≈ 0.652 µM)	> 100 µg/mL	0.03 µg/mL (≈ 0.0391 µM)	2 µg/mL (≈ 2.61 µM)	2 µg/mL (≈ 2.61 µM)	0.03 µg/mL (≈ 0.0391 µM)
CC[C@H]1OC(=O)[C@H](C)C(=O)[C@H](C)[C@@H](O[C@@H]2O[C@H](C)C[C@H](N(C)C)[C@H]2O)[C@](C)(OCCNCCCc2ccccc2)C[C@@H](C)C(=O)[C@H](C)[C@H]2NC(=O)O[C@@]21C	4 µg/mL (≈ 5.26 µM)	16 µg/mL (≈ 21.1 µM)	0.2 µg/mL (≈ 0.263 µM)	0.2 µg/mL (≈ 0.263 µM)	64 µg/mL (≈ 84.2 µM)	> 100 µg/mL	0.03 µg/mL (≈ 0.0395 µM)	2 µg/mL (≈ 2.63 µM)	0.5 µg/mL (≈ 0.658 µM)	0.03 µg/mL (≈ 0.0395 µM)

Continued, values first:

MIC [1]	MIC [2]	MIC (Staphylococcus aureus [3])	MIC (Staphylococcus aureus [4])	MIC [5]	MIC (Staphylococcus aureus [6])	MIC [7]	MIC [8]	MIC (Streptococcus pneumoniae [9])	MIC (Streptococcus pneumoniae [10])	SMILES
8 µg/mL (≈ 10.1 µM)	64 µg/mL (≈ 80.4 µM)	0.1 µg/mL (≈ 0.126 µM)	0.1 µg/mL (≈ 0.126 µM)	64 µg/mL (≈ 80.4 µM)	> 100 µg/mL	0.03 µg/mL (≈ 0.0377 µM)	0.5 µg/mL (≈ 0.628 µM)	0.5 µg/mL (≈ 0.628 µM)	0.06 µg/mL (≈ 0.0754 µM)	CC[C@H]1OC(=O)[C@H](C)C(=O)[C@H](C)[C@@H](O[C@@H]2O[C@H](C)C[C@H](N(C)C)[C@H]2O)[C@](C)(OC/C=C/c2cnc3ccccc3c2)C[C@@H](C)C(=O)[C@H](C)[C@H]2N(OC)C(=O)O[C@]12C
> 128 µg/mL	> 128 µg/mL	6.2 µg/mL (≈ 9.5 µM)	6.2 µg/mL (≈ 9.5 µM)	> 128 µg/mL	> 100 µg/mL	0.5 µg/mL (≈ 0.766 µM)	2 µg/mL (≈ 3.06 µM)	0.5 µg/mL (≈ 0.766 µM)	0.5 µg/mL (≈ 0.766 µM)	C=CCO[C@]1(C)C[C@@H](C)C(=O)[C@H](C)[C@H]2N(C)C(=O)O[C@]2(C)[C@@H](CC)OC(=O)[C@H](C)C(=O)[C@H](C)[C@H]1O[C@@H]1O[C@H](C)C[C@H](N(C)C)[C@H]1O
128 µg/mL (≈ 186 µM)	64 µg/mL (≈ 92.8 µM)	1.56 µg/mL (≈ 2.26 µM)	1.56 µg/mL (≈ 2.26 µM)	64 µg/mL (≈ 92.8 µM)	> 100 µg/mL	0.25 µg/mL (≈ 0.362 µM)	2 µg/mL (≈ 2.9 µM)	2 µg/mL (≈ 2.9 µM)	1 µg/mL (≈ 1.45 µM)	CC[C@H]1OC(=O)[C@H](C)C(=O)[C@H](C)[C@@H](O[C@@H]2O[C@H](C)C[C@H](N(C)C)[C@H]2O)[C@](C)(OC/C=C/c2ccccc2)C[C@@H](C)C(=O)[C@H](C)[C@@H](O)[C@]1(C)O
